According to ChEMBL document CHEMBL3797175, “Discovery of 6-(difluoro(6-(4-fluorophenyl)-[1,2,4]triazolo[4,3-b][1,2,4]triazin-3-yl)methyl)quinoline as a highly potent and selective c-Met inhibitor” (Eur J Med Chem, 2016):
The source made the active and inactive calls. The calls are words filed in the database; no cut-off is given here.

Target: Hepatocyte growth factor receptor (Homo sapiens, UniProt P08581)
Assay: Inhibition of c-Met phosphorylation at Tyrosine 1234 in HGF stimulated human U87MG cells at 10 nM after 1 hr by Western blot analysis
Type: cell-based
Conditions: U-87MG ATCC
In short: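 U87MG cells serum-starved 24 h, pretreated with compound 1 h at 37 °C, then stimulated with HGF (100 ng/mL) for 15 min. Lysed in 1× SDS sample buffer, resolved by 10% SDS-PAGE and blotted to nitrocellulose. Probed for phospho-c-Met, phospho-ERK1/2, phospho-AKT and totals, with GAPDH as loading control. ECL detection.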

Chain of Hepatocyte growth factor receptor (P08581 whole entry): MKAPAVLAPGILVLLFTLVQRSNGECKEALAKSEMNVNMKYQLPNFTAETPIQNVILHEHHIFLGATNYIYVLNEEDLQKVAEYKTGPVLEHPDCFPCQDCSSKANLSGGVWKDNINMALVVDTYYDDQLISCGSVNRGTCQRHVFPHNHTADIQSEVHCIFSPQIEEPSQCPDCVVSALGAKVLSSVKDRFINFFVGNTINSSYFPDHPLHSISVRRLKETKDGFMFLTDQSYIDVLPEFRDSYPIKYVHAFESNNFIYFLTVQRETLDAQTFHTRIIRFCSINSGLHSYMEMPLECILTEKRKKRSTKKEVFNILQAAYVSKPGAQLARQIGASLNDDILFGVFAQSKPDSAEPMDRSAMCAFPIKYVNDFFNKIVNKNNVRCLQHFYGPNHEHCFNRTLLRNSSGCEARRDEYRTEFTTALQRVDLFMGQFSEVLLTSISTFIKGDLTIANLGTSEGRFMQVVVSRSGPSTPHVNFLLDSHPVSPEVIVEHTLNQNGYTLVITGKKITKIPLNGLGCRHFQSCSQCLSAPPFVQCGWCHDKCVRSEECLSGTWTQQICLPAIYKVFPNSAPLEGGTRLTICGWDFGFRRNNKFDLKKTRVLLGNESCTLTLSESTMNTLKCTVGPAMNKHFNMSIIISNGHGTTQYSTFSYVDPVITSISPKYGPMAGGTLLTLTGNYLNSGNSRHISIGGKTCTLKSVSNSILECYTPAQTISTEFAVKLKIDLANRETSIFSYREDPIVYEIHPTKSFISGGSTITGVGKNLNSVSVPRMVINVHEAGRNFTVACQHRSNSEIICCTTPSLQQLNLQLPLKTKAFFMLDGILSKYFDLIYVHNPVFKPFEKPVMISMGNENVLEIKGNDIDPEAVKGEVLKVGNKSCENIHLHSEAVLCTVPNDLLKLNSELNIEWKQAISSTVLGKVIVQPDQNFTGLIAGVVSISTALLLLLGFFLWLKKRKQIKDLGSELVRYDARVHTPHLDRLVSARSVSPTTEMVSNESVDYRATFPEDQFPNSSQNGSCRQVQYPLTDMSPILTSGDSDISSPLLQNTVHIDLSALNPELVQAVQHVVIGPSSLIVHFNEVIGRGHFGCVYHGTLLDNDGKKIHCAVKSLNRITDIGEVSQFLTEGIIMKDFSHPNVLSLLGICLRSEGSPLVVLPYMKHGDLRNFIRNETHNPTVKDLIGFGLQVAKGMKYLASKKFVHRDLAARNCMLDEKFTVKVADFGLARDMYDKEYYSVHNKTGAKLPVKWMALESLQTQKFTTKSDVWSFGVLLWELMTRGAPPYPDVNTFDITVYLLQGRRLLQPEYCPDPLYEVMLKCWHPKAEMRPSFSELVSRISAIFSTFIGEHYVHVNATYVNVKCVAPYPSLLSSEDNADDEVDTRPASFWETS

Fc1ccc(-c2cnc3nnc(C(F)(F)c4ccc5ncccc5c4)n3n2)cc1
inhibition: Active
